Tests used:
[1] = tested on: Nucleic Acid; assay: Ratio of drug uptake in tumor to lungs of C57BL/6 mouse xenografted with mouse B16F10 cells at 3.7 MBq, iv after 2 hrs by gamma-scintillation counting analysis; type: ADME, organism-based, B16-F10; conditions: in vivo
Procedure, shortened: (§1)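 Same subcutaneous B16F10 model and tail-vein dose of about 3.7 MBq (100 μCi), n = 4 per group. Dissection at 1 or 2 h p.i. Gamma-counter %ID/g of tumor divided by that of blood, lung, liver or muscle, given as mean ± SD.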

[2] = tested on: Nucleic Acid; assay: Ratio of drug uptake in tumor to blood of C57BL/6 mouse xenografted with mouse B16F10 cells at 3.7 MBq, iv after 2 hrs by gamma-scintillation counting analysis; type: ADME, organism-based, B16-F10; conditions: tumour; procedure, shortened: as §1
[3] = tested on: Spleen; assay: Biodistribution in spleen of C57BL/6 mouse xenografted with mouse B16F10 cells at 3.7 MBq, iv after 2 hrs by gamma-scintillation counting analysis; type: ADME, organism-based, B16-F10; conditions: in vivo
Procedure, shortened: (§2)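 1.0 × 10^6 B16F10 cells in PBS injected subcutaneously into the right shoulder of C57BL/6 mice, grown to 0.5 cm (~10 day). Tail-vein injection of about 3.7 MBq (100 μCi) 18F probe in PBS (0.1 M, pH 7.4). Killed at 1.0 or 2.0 h p.i. (n = 4 per group). Tissues excised, weighed and gamma-counted; uptake expressed as %ID/g, mean ± SD.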

[4] = tested on: Liver; assay: Biodistribution in liver of C57BL/6 mouse xenografted with mouse B16F10 cells at 3.7 MBq, iv after 2 hrs by gamma-scintillation counting analysis; type: ADME, organism-based, B16-F10; conditions: in vivo; procedure, shortened: as §2
[5] = tested on: Nucleic Acid; assay: Ratio of drug uptake in tumor to liver of C57BL/6 mouse xenografted with mouse B16F10 cells at 3.7 MBq, iv after 1 hr by gamma-scintillation counting analysis; type: ADME, organism-based, B16-F10; conditions: in vivo; procedure, shortened: as §1
[6] = tested on: Nucleic Acid; assay: Ratio of drug uptake in tumor to blood of C57BL/6 mouse xenografted with mouse B16F10 cells at 3.7 MBq, iv after 1 hr by gamma-scintillation counting analysis; type: ADME, organism-based, B16-F10; conditions: tumour; procedure, shortened: as §1
[7] = tested on: Zone of skin; assay: Biodistribution in skin of C57BL/6 mouse xenografted with mouse B16F10 cells at 3.7 MBq, iv after 1 hr by gamma-scintillation counting analysis; type: ADME, organism-based, B16-F10; conditions: in vivo; procedure, shortened: as §2
[8] = tested on: Brain; assay: Biodistribution in brain of C57BL/6 mouse xenografted with mouse B16F10 cells at 3.7 MBq, iv after 2 hrs by gamma-scintillation counting analysis; type: ADME, organism-based, B16-F10; conditions: in vivo; procedure, shortened: as §2
[9] = tested on: Bone; assay: Biodistribution in bone of C57BL/6 mouse xenografted with mouse B16F10 cells at 3.7 MBq, iv after 1 hr by gamma-scintillation counting analysis; type: ADME, organism-based, Bone element, B16-F10; conditions: in vivo; procedure, shortened: as §2
[10] = tested on: Kidney; assay: Biodistribution in kidney of C57BL/6 mouse xenografted with mouse B16F10 cells at 3.7 MBq, iv after 1 hr by gamma-scintillation counting analysis; type: ADME, organism-based, B16-F10; conditions: in vivo; procedure, shortened: as §2
[11] = tested on: Intestine; assay: Biodistribution in intestine of C57BL/6 mouse xenografted with mouse B16F10 cells at 3.7 MBq, iv after 1 hr by gamma-scintillation counting analysis; type: ADME, organism-based, B16-F10; conditions: in vivo; procedure, shortened: as §2
[12] = tested on: Kidney; assay: Biodistribution in kidney of C57BL/6 mouse xenografted with mouse B16F10 cells at 3.7 MBq, iv after 2 hrs by gamma-scintillation counting analysis; type: ADME, organism-based, B16-F10; conditions: in vivo; procedure, shortened: as §2
[13] = tested on: Liver; assay: Biodistribution in liver of C57BL/6 mouse xenografted with mouse B16F10 cells at 3.7 MBq, iv after 1 hr by gamma-scintillation counting analysis; type: ADME, organism-based, B16-F10; conditions: in vivo; procedure, shortened: as §2
[14] = tested on: Mus musculus; assay: Biodistribution in eye of C57BL/6 mouse xenografted with mouse B16F10 cells at 3.7 MBq, iv after 2 hrs by gamma-scintillation counting analysis; type: ADME, organism-based, B16-F10; conditions: in vivo; procedure, shortened: as §2
[15] = tested on: Muscle tissue; assay: Biodistribution in muscle of C57BL/6 mouse xenografted with mouse B16F10 cells at 3.7 MBq, iv after 2 hrs by gamma-scintillation counting analysis; type: ADME, organism-based, B16-F10; conditions: in vivo; procedure, shortened: as §2
[16] = tested on: Spleen; assay: Biodistribution in spleen of C57BL/6 mouse xenografted with mouse B16F10 cells at 3.7 MBq, iv after 1 hr by gamma-scintillation counting analysis; type: ADME, organism-based, B16-F10; conditions: in vivo; procedure, shortened: as §2
[17] = tested on: Heart; assay: Biodistribution in heart of C57BL/6 mouse xenografted with mouse B16F10 cells at 3.7 MBq, iv after 2 hrs by gamma-scintillation counting analysis; type: ADME, organism-based, B16-F10; conditions: in vivo; procedure, shortened: as §2
[18] = tested on: Mus musculus; assay: Biodistribution in lungs of C57BL/6 mouse xenografted with mouse B16F10 cells at 3.7 MBq, iv after 2 hrs by gamma-scintillation counting analysis; type: ADME, organism-based, Lung, B16-F10; conditions: in vivo; procedure, shortened: as §2
[19] = tested on: Nucleic Acid; assay: Ratio of drug uptake in tumor to muscle of C57BL/6 mouse xenografted with mouse B16F10 cells at 3.7 MBq, iv after 1 hr by gamma-scintillation counting analysis; type: ADME, organism-based, B16-F10; conditions: in vivo; procedure, shortened: as §1
[20] = tested on: Mus musculus; assay: Biodistribution in tumor of C57BL/6 mouse xenografted with mouse B16F10 cells at 3.7 MBq, iv after 1 hr by gamma-scintillation counting analysis; type: ADME, organism-based, Neoplasm, B16-F10; conditions: in vivo; procedure, shortened: as §2
[21] = tested on: Pancreas; assay: Biodistribution in pancreas of C57BL/6 mouse xenografted with mouse B16F10 cells at 3.7 MBq, iv after 1 hr by gamma-scintillation counting analysis; type: ADME, organism-based, B16-F10; conditions: in vivo; procedure, shortened: as §2
[22] = tested on: Stomach; assay: Biodistribution in stomach of C57BL/6 mouse xenografted with mouse B16F10 cells at 3.7 MBq, iv after 2 hrs by gamma-scintillation counting analysis; type: ADME, organism-based, B16-F10; conditions: in vivo; procedure, shortened: as §2
[23] = tested on: Nucleic Acid; assay: Ratio of drug uptake in tumor to liver of C57BL/6 mouse xenografted with mouse B16F10 cells at 3.7 MBq, iv after 2 hrs by gamma-scintillation counting analysis; type: ADME, organism-based, B16-F10; conditions: in vivo; procedure, shortened: as §1
[24] = tested on: Heart; assay: Biodistribution in heart of C57BL/6 mouse xenografted with mouse B16F10 cells at 3.7 MBq, iv after 1 hr by gamma-scintillation counting analysis; type: ADME, organism-based, B16-F10; conditions: in vivo; procedure, shortened: as §2
[25] = tested on: Blood; assay: Biodistribution in blood of C57BL/6 mouse xenografted with mouse B16F10 cells at 3.7 MBq, iv after 2 hrs by gamma-scintillation counting analysis; type: ADME, organism-based, B16-F10; conditions: in vivo; procedure, shortened: as §2
[26] = Drug uptake in tumor of C57BL/6 mouse xenografted with mouse B16F10 cells at 3.7 MBq, iv after 2 hrs by PET imaging analysis; type: ADME, organism-based, Neoplasm, B16-F10; conditions: in vivo
Procedure, shortened: (§3)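 Static small-animal PET at 0.5, 1 and 2 h after tail-vein injection of ~3.7 MBq (100 μCi) into B16F10-bearing C57BL/6 mice (n = 4 per probe). Isoflurane anesthesia, 5% induction and 2% maintenance in O2. Decay-corrected images. ROI-derived %ID/g assumes 1 g/ml density, without attenuation correction. Mean ± SD.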

[27] = Drug uptake in tumor of C57BL/6 mouse xenografted with mouse B16F10 cells at 3.7 MBq, iv after 0.5 hrs by PET imaging analysis; type: ADME, organism-based, Neoplasm, B16-F10; conditions: in vivo; procedure, shortened: as §3
[28] = tested on: Bone; assay: Biodistribution in bone of C57BL/6 mouse xenografted with mouse B16F10 cells at 3.7 MBq, iv after 2 hrs by gamma-scintillation counting analysis; type: ADME, organism-based, Bone element, B16-F10; conditions: in vivo; procedure, shortened: as §2
[29] = tested on: Zone of skin; assay: Biodistribution in skin of C57BL/6 mouse xenografted with mouse B16F10 cells at 3.7 MBq, iv after 2 hrs by gamma-scintillation counting analysis; type: ADME, organism-based, B16-F10; conditions: in vivo; procedure, shortened: as §2
[30] = tested on: Brain; assay: Biodistribution in brain of C57BL/6 mouse xenografted with mouse B16F10 cells at 3.7 MBq, iv after 1 hr by gamma-scintillation counting analysis; type: ADME, organism-based, B16-F10; conditions: in vivo; procedure, shortened: as §2
[31] = tested on: Nucleic Acid; assay: Ratio of drug uptake in tumor to muscle of C57BL/6 mouse xenografted with mouse B16F10 cells at 3.7 MBq, iv after 2 hrs by gamma-scintillation counting analysis; type: ADME, organism-based, B16-F10; conditions: in vivo; procedure, shortened: as §1
[32] = tested on: Mus musculus; assay: Biodistribution in tumor of C57BL/6 mouse xenografted with mouse B16F10 cells at 3.7 MBq, iv after 2 hrs by gamma-scintillation counting analysis; type: ADME, organism-based, Neoplasm, B16-F10; conditions: in vivo; procedure, shortened: as §2
[33] = tested on: Intestine; assay: Biodistribution in intestine of C57BL/6 mouse xenografted with mouse B16F10 cells at 3.7 MBq, iv after 2 hrs by gamma-scintillation counting analysis; type: ADME, organism-based, B16-F10; conditions: in vivo; procedure, shortened: as §2
[34] = tested on: Mus musculus; assay: Biodistribution in lungs of C57BL/6 mouse xenografted with mouse B16F10 cells at 3.7 MBq, iv after 1 hr by gamma-scintillation counting analysis; type: ADME, organism-based, Lung, B16-F10; conditions: in vivo; procedure, shortened: as §2
[35] = tested on: Pancreas; assay: Biodistribution in pancreas of C57BL/6 mouse xenografted with mouse B16F10 cells at 3.7 MBq, iv after 2 hrs by gamma-scintillation counting analysis; type: ADME, organism-based, B16-F10; conditions: in vivo; procedure, shortened: as §2
[36] = tested on: Muscle tissue; assay: Biodistribution in muscle of C57BL/6 mouse xenografted with mouse B16F10 cells at 3.7 MBq, iv after 1 hr by gamma-scintillation counting analysis; type: ADME, organism-based, B16-F10; conditions: in vivo; procedure, shortened: as §2
[37] = tested on: Blood; assay: Biodistribution in blood of C57BL/6 mouse xenografted with mouse B16F10 cells at 3.7 MBq, iv after 1 hr by gamma-scintillation counting analysis; type: ADME, organism-based, B16-F10; conditions: in vivo; procedure, shortened: as §2
[38] = tested on: Stomach; assay: Biodistribution in stomach of C57BL/6 mouse xenografted with mouse B16F10 cells at 3.7 MBq, iv after 1 hr by gamma-scintillation counting analysis; type: ADME, organism-based, B16-F10; conditions: in vivo; procedure, shortened: as §2
[39] = tested on: Nucleic Acid; assay: Ratio of drug uptake in tumor to lungs of C57BL/6 mouse xenografted with mouse B16F10 cells at 3.7 MBq, iv after 1 hr by gamma-scintillation counting analysis; type: ADME, organism-based, B16-F10; conditions: in vivo; procedure, shortened: as §1
[40] = Drug uptake in tumor of C57BL/6 mouse xenografted with mouse B16F10 cells at 3.7 MBq, iv after 1 hr by PET imaging analysis; type: ADME, organism-based, Neoplasm, B16-F10; conditions: in vivo; procedure, shortened: as §3
[41] = tested on: Mus musculus; assay: Biodistribution in eye of C57BL/6 mouse xenografted with mouse B16F10 cells at 3.7 MBq, iv after 1 hr by gamma-scintillation counting analysis; type: ADME, organism-based, B16-F10; conditions: in vivo; procedure, shortened: as §2

## CCN(CC)CCNC(=O)c1cc([18F])ccn1
[1]
  Ratio: 9.46
[2]
  Ratio: 44.33
[3]
  Drug uptake: 0.31 % ID/g
[4]
  Drug uptake: 1.41 % ID/g
[5]
  Ratio: 3.85
[6]
  Ratio: 28.32
[7]
  Drug uptake: 0.73 % ID/g
[8]
  Drug uptake: 0.24 % ID/g
[9]
  Drug uptake: 11.29 % ID/g
[10]
  Drug uptake: 1.34 % ID/g
[11]
  Drug uptake: 2.28 % ID/g
[12]
  Drug uptake: 0.69 % ID/g
[13]
  Drug uptake: 2.07 % ID/g
[14]
  Drug uptake: 32.45 % ID/g
[15]
  Drug uptake: 0.2 % ID/g
[16]
  Drug uptake: 1.09 % ID/g
[17]
  Drug uptake: 0.37 % ID/g
[18]
  Drug uptake: 0.59 % ID/g
[19]
  Ratio: 13.12
[20]
  Drug uptake: 7.54 % ID/g
[21]
  Drug uptake: 1.06 % ID/g
[22]
  Drug uptake: 1.64 % ID/g
[23]
  Ratio: 4.16
[24]
  Drug uptake: 0.6 % ID/g
[25]
  Drug uptake: 0.15 % ID/g
[26]
  Drug uptake: 9.73 % ID/g
[27]
  Drug uptake: 9.52 % ID/g
[28]
  Drug uptake: 10.27 % ID/g
[29]
  Drug uptake: 0.63 % ID/g
[30]
  Drug uptake: 0.49 % ID/g
[31]
  Ratio: 27.75
[32]
  Drug uptake: 8.66 % ID/g
[33]
  Drug uptake: 0.98 % ID/g
[34]
  Drug uptake: 0.88 % ID/g
[35]
  Drug uptake: 0.44 % ID/g
[36]
  Drug uptake: 0.6 % ID/g
[37]
  Drug uptake: 0.33 % ID/g
[38]
  Drug uptake: 2.24 % ID/g
[39]
  Ratio: 8.81
[40]
  Drug uptake: 8.97 % ID/g
[41]
  Drug uptake: 35.96 % ID/g

From ChEMBL document CHEMBL2311435, “Development of 18F-labeled picolinamide probes for PET imaging of malignant melanoma” (J Med Chem, 2013)
